Source: PubChem BioAssay (several laboratories)
FLuc stim CS: affects firefly luciferase, flagging false hits in luciferase stimulation screens; P08659; ATPlite luciferase biochemical, luminescence, 10 min; 0 = ATP-free wells, 1 = DMSO control; activation factor at 10 µM; 200,000 tested, under 10 active; AID 1027;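 active = luciferase activation factor, scaled between plate controls, of at least 2 with compound at 10 µM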
Target sequence (P08659 whole entry, looked up): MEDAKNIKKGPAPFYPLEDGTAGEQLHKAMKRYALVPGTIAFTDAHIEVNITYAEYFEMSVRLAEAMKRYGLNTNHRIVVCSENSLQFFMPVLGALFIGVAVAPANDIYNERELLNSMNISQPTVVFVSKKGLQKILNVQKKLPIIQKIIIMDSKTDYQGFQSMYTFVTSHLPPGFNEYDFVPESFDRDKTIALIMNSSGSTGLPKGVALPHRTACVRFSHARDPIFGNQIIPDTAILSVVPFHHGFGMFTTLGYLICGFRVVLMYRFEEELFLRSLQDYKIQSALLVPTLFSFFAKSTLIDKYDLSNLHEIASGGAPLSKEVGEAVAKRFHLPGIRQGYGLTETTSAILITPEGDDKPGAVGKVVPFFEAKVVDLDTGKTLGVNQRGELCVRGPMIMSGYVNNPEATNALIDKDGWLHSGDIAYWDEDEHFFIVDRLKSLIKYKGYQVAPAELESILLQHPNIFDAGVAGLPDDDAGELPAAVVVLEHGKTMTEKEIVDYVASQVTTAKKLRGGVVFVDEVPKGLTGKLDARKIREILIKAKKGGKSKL
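Material: luciferase plus luciferin reagent, cell-free. Medium: PBS buffer for ATP. Also added: ATP substrate, dispensed from a 10.24 µM working solution in PBS. Doses: test compounds dosed from 2 mM stocks in 100% DMSO. Incubation: 10 min post-reagent at room temperature. Technique: light output (luminescence). Read-out basis: luminescence gain marking luciferase activators.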
APP 5'UTR act: APP 5'UTR luciferase reporter activation. 190,000 compounds, 1% hits. SH-SY5Y APP 5'UTR luciferase reporter, luminescence; zero percent = DMSO vehicle wells. activation, % at 2 µM. AID 1276;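 active = activation above a set limit, based on mean plus 3 SD of controls, cut at about 140% in these data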
STAT1 activator: STAT1 signaling activation. NIH 3T3 STAT1-luciferase reporter, IFN-gamma, luminescence; 100% = IFN-gamma alone, no compound. 200,000 compounds, 2.6% hits. AID 932. activation (% of control), % at 5.5 µM;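 active = activation above the screen-wide mean activation plus 3 SD, cut at about 130% in these data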;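 note: raw ratio to IFN-gamma control signal so 100% means no change and 0% no light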
NF-kB expr up: NF-kB expression increase, human neuronal cells | fold change at 12.5 µM | NF-kB reporter expression; stronger effect = higher value | AID 1239 | 190,000 compounds, 1.6% hits; in the data active = fold change above about 3.3
FLuc inh counter: counter-screen for luciferase assay inhibitors: firefly luciferase inhibition. P08659. ATPLite firefly luciferase biochemical luminescence, 10 min. inhibition, % at 10 µM. 200,000 compounds, 1.5% hits;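 active = inhibition above about 50% when tested at 10 µM, limit read from the data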
APP transl inh: APP translation inhibition; inhibition, % at 2 µM; SH-SY5Y APP 5'UTR-luciferase reporter, luminescence; 190,000 compounds, 0.82% hits;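 active = inhibition above a set limit, derived from the sample mean plus 3 SD, cut at about 45% in these data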
The depositor's hits bear a star; / = no result given. Rows were chosen to be rich in hits. Some 4.8% of all compounds tested hit in one or more screens of this group.

SMILES | FLuc stim CS | APP 5'UTR act | STAT1 activator | NF-kB expr up | FLuc inh counter | APP transl inh
CCc1nnc(NC(=O)C2(C)COC(c3ccc(OC)cc3)OC2)s1 (configuration not stated) | 1.1 | 7 | 97 | 1.1 | -6 | -7
Cn1c(NC(=O)CCC2CCCCC2)cc(=O)n(C)c1=O | 0.9 | 131 | 148* | 3.8* | 9 | -131
CC(=O)Nc1cccc(Oc2ccc(-c3noc(C)n3)cc2)c1 | 0.8 | 89 | 138* | 2.6 | 21 | -89
c1ccc2[nH]c3cc4ncnc4cc3nc2c1 | 1 | 0 | 115 | 1.1 | 1 | 0
COc1ccc(O)c(-c2cc(-c3cccc(Br)c3)n[nH]2)c1 | 1 | 85 | 102 | 3.4* | -2 | -85
COc1cccc(-c2ncc3ccccn23)c1 | 0.5 | 76 | 135* | 2.7 | 46 | -76
NNC(=O)c1sc2cc(C(F)(F)F)cnc2c1-c1ccccn1 | 1 | 3 | 106 | 1.8 | 0 | -3
CCC(=O)Nc1ccc2oc(-c3cccc(C)c3)nc2c1 | 0.3 | 190* | 103 | 3.5* | 71* | -190
Cc1ccc(-c2nc(CN(C)Cc3cccc4cnccc34)c(C)o2)s1 | 1.1 | -17 | 90 | 0.94 | -5 | 17
COc1ccc2c(c1)sc1nc(-c3ccccc3)cn12 | 0 | -87 | 34 | 0.63 | 97* | 86*
Cc1sc(N/N=C/c2cc([N+](=O)[O-])ccc2O)nc1-c1ccccc1 | 1.1 | -50 | 99 | 1.3 | -7 | 50*
COc1cc(OC)cc(C(=O)NNC(=O)c2ccccn2)c1 | 1.1 | -38 | 105 | 1.6 | -6 | 38
Cc1cnc(NC(=O)CSc2nnc(COc3c(C)cccc3C)o2)s1 | 1 | -5 | 100 | 0.98 | -4 | 6
CC1CCc2nc(NC(=O)C3CC3)sc2C1 (configuration not stated) | 0.8 | 21 | 120 | 1.9 | 15 | -21
O=C(Cc1ccc(-c2ccccc2)cc1)NCc1ccccc1 | 1.1 | -93 | 104 | 0.95 | -7 | 93*
CC(=O)Nc1cccc(OCC(=O)NC(C)C(C)C)c1 (configuration not stated) | 1 | -69 | 102 | 1.1 | 0 | 69*
Cc1ccccc1NC(=O)N1c2ccccc2CC1C (configuration not stated) | 1 | -5 | 113 | 1.4 | 0 | 5
Nc1ccc(N2CCN(c3ccc(Cl)c(Cl)c3)CC2)cc1 | 1 | -32 | 101 | 3.4* | -1 | 32
O=C(O)c1cccc(N/N=C/c2cccs2)c1 | 0.6 | -9 | 46 | 15* | 44 | 9
CC(=O)c1c(C)[nH]c(C(=O)OCC(=O)N2CCc3ccccc32)c1C | 0.9 | 16 | 114 | 1.3 | 6 | -16
O=C(N/N=C1/CC2C=CCC12)c1ccco1 (configuration not stated) | 1 | 44 | 134* | 1.7 | 0 | -44
O=C(NCC(c1cccs1)N1CCOCC1)c1ccc(Cl)s1 (configuration not stated) | 1.1 | -61 | 99 | 1.6 | -8 | 61*
Nc1ccc(N2CCN(c3ccc(F)cc3)CC2)cc1 | 1.1 | -10 | 96 | 3 | -8 | 10
CC(=O)Nc1ccc(-c2cn3cc(C)ccc3n2)cc1 | 0.2 | 149* | 130* | 5.9* | 84* | -149
COC(=O)c1ccc(NC(=O)Cc2ccccc2)cc1 | 0.8 | 38 | 132* | 2.1 | 18 | -38
SMILES | FLuc stim CS | APP 5'UTR act | STAT1 activator | NF-kB expr up | FLuc inh counter | APP transl inh
NC(=O)c1ccc(NC(=O)COC(=O)CCC(=O)c2ccc(Cl)cc2)cc1 | 1.1 | 14 | 103 | 1.1 | -6 | -14
O=C1c2ccccc2C(=O)N1CCCCN(C(=O)c1cc([N+](=O)[O-])ccc1Cl)c1ccc(Cl)cc1 | 1.1 | 1 | 101 | 0.49 | -5 | -1
Cc1ccc2oc(-c3ccc(C)c(NC(=O)Cc4cccs4)c3)nc2c1 | 0.9 | 11 | 114 | 1.1 | 8 | -11
COCCn1c(C)cc(C2=NNC(=Nc3ccc(Cl)cc3Cl)SC2)c1C | 1.1 | -6 | 102 | 1 | -5 | 6
C/C(=N\OC(=O)c1cccc(C)c1)c1sc(-c2ccccc2)nc1C | 1 | 2 | 114 | 3.6* | -4 | -2
O=C(NC1CCCCCC1)c1c2c(nc3ccccc13)CCN(Cc1ccccc1)C2 | 1.1 | 13 | 96 | 0.33 | -5 | -13
Clc1ccc2nc(-c3ccccn3)c(Nc3ccc4c(c3)OCO4)n2c1 | 1 | -46 | 104 | 1.4 | -4 | 46*
CCOC(=O)c1cc(NC(=O)Nc2ccccc2Cl)c(C)nc1C | 1.1 | 3 | 100 | 1.1 | -6 | -3
CCOC(=O)Nc1nnc(-c2cccc(OC)c2)s1 | 0.9 | -9 | 106 | 1.3 | 6 | 9
CN(C)c1ccc(C(=S)NCc2ccco2)cc1 | 1 | 97 | 134* | 8.1* | 3 | -97
c1ccc(CCNc2ccccc2)cc1 | 1.1 | / | / | / | -5 | /
O=C(Nc1ccc2nc(-c3ccc(Br)o3)[nH]c2c1)c1ccco1 | 0.6 | / | 111 | 0.54 | 44 | /
O=C(c1ccco1)N1c2ccccc2Sc2ccccc21 | 1.1 | -12 | 98 | 1.1 | -5 | 12
O=C(Nc1ccccc1)OCCOc1ccccc1 | 1 | 88 | 132* | 4.5* | 0 | -88
O=C(N/N=C/c1c[nH]c2ccccc12)c1cc(-c2ccc(-c3ccccc3)cc2)n[nH]1 | 0.5 | 70 | 98 | 0.95 | 50* | -70
O=C(c1ccc2c(c1)OCCCO2)c1cccs1 | 0.6 | 140* | 127 | 4* | 42 | -140
Cc1ccc(C(=O)c2cc3ccccc3o2)cc1[N+](=O)[O-] | 1 | 79 | 139* | 2 | 1 | -80
Oc1ccccc1-c1cc(-c2ccc3c(c2)OCCO3)n[nH]1 | 0.3 | 211* | 111 | 8.9* | 66* | -211
Cn1c(=O)n(C)c2cc(NC(=O)c3cc4ccccc4o3)ccc21 | 1 | 21 | 100 | 0.63 | 4 | -21
Cc1[nH]n(-c2ccccc2)c(=O)c1C=NC1CCCCC1 | 1 | -1 | 120 | 6.1* | 4 | 2
CCCc1cc(=O)n2c([nH]c3ccccc32)c1C#N | 0.3 | -6 | 94 | 1.2 | 66* | 6
Cc1ccccc1COc1ccc(/C=C(\C#N)C(N)=O)cc1 | 1.1 | 9 | 111 | 1.3 | -5 | -9
COc1cccc(C(=O)/C=C/Nc2ccc(S(=O)(=O)Nc3cnc4ccccc4n3)cc2)c1 | 1 | 18 | 137* | 1 | 1 | -18
N/C(=N\OC(=O)c1ccc2ccccc2c1)c1ccc(Br)cc1 | 1 | 11 | 105 | 1.1 | -1 | -11
O=C(Nc1ccc(Cl)cc1F)c1ccccc1Br | 0.8 | 120 | 148* | 5.7* | 20 | -120
Cc1cc(C(=O)Cn2nc(C(=O)O)c3ccccc3c2=O)c(C)n1CCc1ccc(Cl)cc1 | 1.1 | 3 | 97 | 3 | -7 | -4
O=C(O)CC12CC3CC(C1)CC(n1cncn1)(C3)C2 | 1 | 5 | 98 | 1.2 | -2 | -5
